The nature of test [1]: Cytotoxicity against human U373 cells after 72 hrs by MTT assay. In kind it is functional, cell-based, U-373MG ATCC. The conditions noted are these: U373 MG. The procedure, abridged: (§1)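 MTT colorimetric assay on human cancer cell lines; IC50 growth inhibitory concentration determined in vitro for each compound.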
(In general: Tetrazolium dyes change colour on reduction, which living cells bring about.)

Test [2] can be described thus: Cytotoxicity against human OE21 cells after 72 hrs by MTT assay. In kind it is functional, cell-based. To be noted: OE21, 72 h. The procedure, abridged: as §1
In the next test the test system is A549. As to the kind of experiment: Cytotoxicity against human A549 cells after 72 hrs by MTT assay. In kind it is functional, cell-based. To be noted: A549, 72 h. Put shortly: as §1
The subject of the next test is PC-3. In words: Cytotoxicity against human PC3 cells after 72 hrs by MTT assay. In kind it is functional, cell-based. The conditions noted are these: PC-3, 72 h. Put shortly:
as §1

The subject of a further test is SK-MEL-28. In words: Cytotoxicity against human SK-MEL-28 cells after 72 hrs by MTT assay. Type of test: functional, cell-based. The conditions noted are these: SK-MEL-28, 72 h. The procedure, abridged:
as §1

For a further test, the system named is LoVo. In words: Cytotoxicity against human LoVo cells after 72 hrs by MTT assay. Type of test: functional, cell-based. The procedure, abridged:
as §1

The nature of test [3]: Cytostatic activity against human U373 cells assessed as growth inhibition at MTT assay-related IC50 by quantitative video microscopy relative to control. In kind it is functional, U-373MG ATCC.
A short description of test [4]: Induction of human U373 cell death assessed as morphological changes at MTT assay-related IC50 after 72 hrs by quantitative video microscopy. Type of test: functional, U-373MG ATCC.
A short description of test [5]: Cytotoxicity against human U373 cells assessed as growth inhibition at MTT assay-related IC50 by quantitative video microscopy relative to control. In kind it is functional, U-373MG ATCC.

For `COc1cc(/C=C/C=O)cc(OC)c1O`, the IC50 was 56 µM in [1]; 39 µM in test [2]; more than 100 µM with A549; 63 µM in the test with PC-3; 66 µM with SK-MEL-28; 33 µM in the test on LoVo. Moreover, in test [3], the “growth inhibition (GI)” value worked out at 50%. Also, the Activity in test [4] was 2%.

As for `COc1cc(/C=C/C=O)ccc1O` [CONIFERYL ALDEHYDE], the half-inhibitory concentration (IC50) in test [1] turned out to be 28 µM; in test [2] it was 29 µM; in the test on A549, 59 µM; in the test with PC-3 it was 35 µM; in the test on SK-MEL-28, 33 µM; with LoVo, 23 µM. Also, in test [3], the “growth inhibition (GI)” value was 50%. Also, in [4], the Activity worked out at 13%.

`O=C(/C=C/c1ccc(O)cc1)c1ccc(O)cc1O` [ISOLIQUIRITIGENIN]: the IC50 was 68 µM in test [1]; 48 µM in test [2]; 85 µM with A549; 99 µM in the test on PC-3; 75 µM in the test with SK-MEL-28; 57 µM with LoVo. For the same compound, the “growth inhibition (GI)” value in test [3] stood at 60%. In test [4], the Activity is 7%.

`COc1c(OCC=C(C)C)ccc2ccc(=O)oc12` [LACINARTIN]: the half-inhibitory concentration (IC50) was 70 µM in [1]; more than 100 µM in [2]; 95 µM with A549; 46 µM in the test on PC-3; more than 100 µM in the test with SK-MEL-28; 40 µM with LoVo. Besides, the Activity in [4] is on record as 37%. For the same compound, the “growth inhibition (GI)” value in [5] turned out to be 80%.

For `CC(C)=CCOc1cc(O)c2c(c1)C(=O)c1cc(C)cc(O)c1C2=O` [MADAGASCIN], the IC50 in test [1] is 5 µM; in test [2] it was 10 µM; in the test on A549 it was 20 µM; with PC-3, 6 µM; in the test on SK-MEL-28 it was 7 µM; in the test with LoVo, 8 µM. The Activity in test [4] was 95%. Further, the “growth inhibition (GI)” value in test [5] is given as 80%.

Regarding `COc1cc(/C=C/C=O)cc(OC)c1OC/C=C(\C)CCC=C(C)C` [NELUMAL A], the IC50 in test [1] came to 8 µM; in [2] it was 27 µM; in the test on A549 it was 71 µM; in the test with PC-3 it was 39 µM; with SK-MEL-28 it was 26 µM; in the test with LoVo, 23 µM. Also, the Activity in [4] stood at 100%. The “growth inhibition (GI)” value in test [5] was 80%.

On to `COc1cc(/C=C/CO)cc(OC)c1OC/C=C(\C)CCC=C(C)C` [NELUMOL A], for which the IC50 in [1] worked out at 42 µM; in test [2], 39 µM; in the test with A549, 76 µM; in the test with PC-3, 40 µM; in the test on SK-MEL-28 it was 72 µM; in the test on LoVo it was 38 µM. In addition, the Activity in test [4] was determined as 17%. Moreover, the “growth inhibition (GI)” value in test [5] is reported as 80%.

Take `CC(C)=CCC/C(C)=C/CC/C(C)=C/COc1ccc2ccc(=O)oc2c1` [UMBELLIPRENIN]: the IC50 in test [1] amounted to 72 µM; in test [2], 30 µM; in the test with A549, 71 µM; in the test on PC-3, 75 µM; in the test with SK-MEL-28, 66 µM; with LoVo, 50 µM. In test [4], the Activity stood at 40%. Moreover, the “growth inhibition (GI)” value in test [5] is recorded as 90%.

By IC50 is commonly meant the concentration needed to halve the response being measured. Read a high IC50 as weaker potency in that assay.
